Type in all cases: functional
Experiment [1] concerns Mus musculus. Kind of experiment: Anticonvulsive activity against picrotoxin-induced (6 mg/kg sc) convulsions in mice, time of death. A digest of the protocol: (§1)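 Male CFLP mice (25–35 g), 10 per group. Peptides in physiological saline given ip at 0.8 μmol/kg (1 mg/kg for CCK-8) 10 min before picrotoxin 6 mg/kg sc. Latency to first tonic seizure and time of death recorded over 60 min; a score of 60 is given if neither occurs. Percentage prolongation of mean saline-control latency is expressed relative to CCK-8. Student's t test vs saline controls.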

The species named for a further experiment is Oryctolagus cuniculus. The experiment in a line: Compound was evaluated for cholecystokinin activity measured in isolated rabbit gallbladder strips (in vitro). A digest of the protocol:
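Tension changes recorded with a force-displacement transducer. Dose-response curves were run for CCK-8 and each analogue, with five determinations per compound. ED50 and maximal response came from direct observation and a Dowd-Riggs linear transformation. Activity is relative to CCK-8 (100%), reported as mean ± SEM.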

Experiment [2] has as its system Mus musculus. Kind of experiment: Anticonvulsive potency against picrotoxin induced (6 mg/kg sc) convulsions in mice, first tonic seizure. The method, boiled down: as §1
A further experiment concerns Rattus norvegicus. The experiment in a line: Compound was evaluated for (in vivo) gastrin like activity measured on perfused rat stomach after intravenous administration. A digest of the protocol:
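Male Wistar rats (~250 g), perfused stomach; peptides given iv in physiological saline at 10, 20, 40, 80, 160 and 320 ng; secreted HCl measured by conductometric titration. Pentagastrin standard at 10–80 ng, taken as 100%. Relative potency expressed as a percentage; 10 animals per compound; detection limit 1–2% of pentagastrin.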

*1 amine or outer side, *2 acyl side, *3 side chain or, on linkers, in order; H or OH if unused. Where a SMILES comes first, the peptide text is derived from it. [ ]: non-standard residue; d: D form. X1 = O=C([C@@H]1C[C@@H](OS(=O)(=O)O)CN1[*:1])[*:2]; Thr(SO3H) = C[C@@H](OS(=O)(=O)O)[C@H](N)C(=O)O; sY = N[C@@H](Cc1ccc(OS(=O)(=O)O)cc1)C(=O)O

Take `CSCC[C@H](NC(=O)[C@H](Cc1ccc(OS(=O)(=O)[O-])cc1)NC(C)=O)C(=O)NCC(=O)N[C@H](Cc1c[nH]c2ccccc12)C(=O)N[C@@H](CCSC)C(=O)N[C@@H](CC(=O)O)C(=O)N[C@@H](Cc1ccccc1)C(N)=O.[Na+]`: the Activity in the experiment on Mus musculus [1] stood at 45%; in the experiment listed under Oryctolagus cuniculus, 0.7%; in the experiment on Mus musculus [2] it was 65%; with Rattus norvegicus it was 0%.
The like results for `CSCC[C@H](NC(=O)[C@H](Cc1c[nH]c2ccccc12)NC(=O)[C@@H](C)NC(=O)[C@H](CCSC)NC(=O)[C@H](Cc1ccc(OS(=O)(=O)[O-])cc1)NC(C)=O)C(=O)N[C@@H](CC(=O)O)C(=O)N[C@@H](Cc1ccccc1)C(N)=O.[Na+]` were, in that order, 115%, 40%, 100% and 0%.
On to `CSCC[C@H](NC(=O)[C@H](Cc1ccc(O)cc1)NC(C)=O)C(=O)NCC(=O)N[C@@H](Cc1c[nH]c2ccccc12)C(=O)N[C@@H](CCSC)C(=O)N[C@@H](COS(=O)(=O)[O-])C(=O)N[C@@H](Cc1ccccc1)C(N)=O.[Na+]`, for which the Activity in the experiment filed under Oryctolagus cuniculus came to 0.3%; with Rattus norvegicus it was 40%.
For the compound `CSCC[C@H](NC(=O)[C@H](Cc1ccc(OS(=O)(=O)[O-])cc1)NC(C)=O)C(=O)NCC(=O)N[C@@H](Cc1c[nH]c2ccccc12)C(=O)N[C@@H](CCSC)C(=O)N[C@@H](COS(=O)(=O)[O-])C(=O)N[C@@H](Cc1ccccc1)C(N)=O.[Na+].[Na+]`, the Activity is reported as 121% in the experiment on Mus musculus [1], 190% in the experiment filed under Oryctolagus cuniculus, 66% with Mus musculus [2] and 0% with Rattus norvegicus.
For `CSCC[C@H](NC(=O)[C@H](Cc1ccc(OS(=O)(=O)[O-])cc1)NC(C)=O)C(=O)NCC(=O)N[C@@H](Cc1c[nH]c2ccccc12)C(=O)N[C@H](CCSC)C(=O)N[C@@H](CC(=O)O)C(=O)N[C@@H](Cc1ccccc1)C(N)=O.[Na+]` the same measures were 0%, 0.6%, 21% and 0%.
For `CSCC[C@H](NC(=O)[C@H](Cc1ccc(O)cc1)NC(C)=O)C(=O)NCC(=O)N[C@@H](Cc1c[nH]c2ccccc12)C(=O)N[C@@H](CCSC)C(=O)N[C@H](C(=O)N[C@@H](Cc1ccccc1)C(N)=O)[C@@H](C)OS(=O)(=O)[O-].[Na+]` (Ac-YMGWM[Thr(SO3H)]F-NH2), the Activity is recorded as 0.2% in the experiment listed under Oryctolagus cuniculus and 25% with Rattus norvegicus.
For `CSCC[C@H](NC(=O)[C@H](Cc1ccc(O)cc1)NC(C)=O)C(=O)NCC(=O)N[C@@H](Cc1c[nH]c2ccccc12)C(=O)N[C@@H](CCSC)C(=O)N1C[C@H](OS(=O)(=O)[O-])C[C@H]1C(=O)N[C@@H](Cc1ccccc1)C(N)=O.[Na+]` (Ac-YMGWM[X1]F-NH2), the Activity in the experiment filed under Oryctolagus cuniculus was 0.3%; with Rattus norvegicus it was 0%.
As to `CSCC[C@H](NC(=O)[C@H](Cc1ccc(OS(=O)(=O)[O-])cc1)NC(C)=O)C(=O)NCC(=O)N[C@@H](Cc1c[nH]c2ccccc12)C(=O)N[C@@H](CCSC)C(=O)N[C@H](C(=O)N[C@@H](Cc1ccccc1)C(N)=O)[C@@H](C)OS(=O)(=O)[O-].[Na+].[Na+]` (Ac-[sY]MGWM[Thr(SO3H)]F-NH2), the Activity came out at 115% in the experiment with Mus musculus [1], 166% in the experiment listed under Oryctolagus cuniculus, 146% in the experiment on Mus musculus [2] and 0% with Rattus norvegicus.
The like results for `CSCC[C@H](NC(=O)[C@H](Cc1ccc(OS(=O)(=O)[O-])cc1)NC(C)=O)C(=O)NCC(=O)N[C@@H](Cc1c[nH]c2ccccc12)C(=O)N[C@@H](CCSC)C(=O)N1C[C@H](OS(=O)(=O)[O-])C[C@H]1C(=O)N[C@@H](Cc1ccccc1)C(N)=O.[Na+].[Na+]` (Ac-[sY]MGWM[X1]F-NH2) were, in that order, 121%, 300%, 79% and 0%.
For `CSCC[C@H](NC(=O)[C@H](Cc1ccc(OS(=O)(=O)O)cc1)NC(=O)[C@@H](N)CC(=O)O)C(=O)NCC(=O)N[C@@H](Cc1c[nH]c2ccccc12)C(=O)N[C@@H](CCSC)C(=O)N[C@@H](CC(=O)O)C(=O)N[C@@H](Cc1ccccc1)C(N)=O` [SINCALIDE] the same measures were 100%, 100%, 100% and 0%.
H-GWMDF-NH2: the Activity in the experiment with Mus musculus [1] was 38%; in the experiment filed under Oryctolagus cuniculus, 0%; in the experiment with Mus musculus [2], 62%; in the experiment on Rattus norvegicus it was 100%.

(Values after ChEMBL document CHEMBL1122682, “Synthesis of potent heptapeptide analogues of cholecystokinin” (1984).)
